This assay concerns the target Calcium/calmodulin-dependent protein kinase type 1D (Homo sapiens, UniProt Q8IU85). Nature of the assay: Binding affinity to wild-type human partial length CAMK1D (M1 to K299 residues) expressed in bacterial expression system after 1 hr by Kinomescan method. The procedure, abridged:
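KINOMEscan binding; Kd determined for DDR1 and the off-target kinases DDR2, CAMK1D, CLK4 and TTK.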

The source of these data is ChEMBL document CHEMBL4342493, “Design and Optimization of 3'-(Imidazo[1,2-a]pyrazin-3-yl)-[1,1'-biphenyl]-3-carboxamides as Selective DDR1 Inhibitors” (ACS Med Chem Lett, 2020).

Broadly, the Kd is the equilibrium constant for the complex coming apart.

Sequence of Calcium/calmodulin-dependent protein kinase type 1D (Q8IU85 whole entry, the tested form may be a part): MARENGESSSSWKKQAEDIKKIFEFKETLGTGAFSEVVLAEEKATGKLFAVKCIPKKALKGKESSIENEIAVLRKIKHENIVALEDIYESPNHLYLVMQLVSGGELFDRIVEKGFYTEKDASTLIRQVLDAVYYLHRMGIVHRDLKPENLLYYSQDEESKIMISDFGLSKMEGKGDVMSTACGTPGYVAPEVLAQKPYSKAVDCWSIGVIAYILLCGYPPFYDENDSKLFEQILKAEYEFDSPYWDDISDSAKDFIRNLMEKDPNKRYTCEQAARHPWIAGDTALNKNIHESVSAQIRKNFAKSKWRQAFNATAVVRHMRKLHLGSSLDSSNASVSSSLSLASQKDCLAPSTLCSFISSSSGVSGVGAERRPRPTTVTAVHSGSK

Regarding `CCc1ccc(C(=O)Nc2cc(F)cc(C(F)(F)F)c2)cc1-c1cc(C)cc(-c2cnc3cnccn23)c1`, the Kd is more than 1000 nM.
